SMILES strings stand for the structures. Out of some 300,000 compounds screened, about 4,400 (1.5%) were called active. The sample as a whole holds a higher share of actives than the screen did. Values without a mark were called inactive.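 Rule for the calls: active = mean inhibition across valid replicates above about 55% (limit read from the data); inconclusive = mean below that limit but half or more replicates reach it; inactive = mean below it, under half of replicates reach it.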

The nature of the experiment: Trypanosoma cruzi replication blockers in host cells – luminescence, NIH3T3 host cells, primary screen (AID 1885).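 Note: signal also drops with host cell toxicity which is not excluded here; 0% = plate median of DMSO wells and 100% = zero luminescence signal; higher percent means less beta-gal luminescence so fewer parasites.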 Particulars: T. cruzi beta-gal in NIH3T3, luminescence, 90 h; hits give high values; concentration not given here. In short, it runs like this:
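Material: NIH/3T3 host cells with β-galactosidase reporter T. cruzi; Input: 5,000 host fibroblasts per well; Medium: DMEM, 2% fetal bovine serum; Compound: 50 nL DMSO compound solution per well; Schedule: 3 h host attachment, then at least 90 h co-culture; Detection: luminescent β-galactosidase signal after 60 min lysis.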
For orientation: inhibition means the relative decrease from the control value, in per cent. As for `CCCCCCCCCCOC(=O)Cn1c(COc2ccc(C)cc2)[n+](C)c2ccccc21`, the inhibition is 46.2%.

On to `CCCCCCCCCCOC(=O)Cn1c(COc2cccc(OC)c2)[n+](C)c2ccccc21`, for which the inhibition is 65.1% (active). The same measure for `CC1CCCCN1S(=O)(=O)c1ccc(S(=O)(=O)N(CC(=O)Nc2ccccc2)Cc2cccs2)cc1` (stereo unspecified): 57.2% (active); for `O=C1N[C@@H](Cc2ccccc2)C(=O)N2[C@H]1C[C@]1(Br)c3ccccc3N(S(=O)(=O)c3ccccc3)[C@H]21`: -12.8%. The same measure for `O=C1[C@H]2[C@@H](c3ccc(F)cc3)N3C(=O)N(c4ccc(C(F)(F)F)cc4)C(=O)[C@@]3(Cc3ccccc3)[C@H]2C(=O)N1C1CCCCC1`: 36.5%; for `CCCOc1ccc(C(=O)CCC(=O)OC(C)C(=O)Nc2ccc(NC(C)=O)cc2)cc1` (stereo unspecified): -13.4%. The same measure for `Cc1ccc(OCCNC(=O)CNC(=O)c2ccc(C)c(C)c2)cc1`: -2.75%; for `Cc1ccc(Cc2nnc(SCC(=O)Nc3ccc(C)cc3C)[nH]c2=O)cc1`: -8.53%; for `CCc1ccc2nc(N(CCCN(C)C)C(=O)c3ccc4c(c3)OCCO4)sc2c1`: 55.2% (active). Take `CCOc1ccc2nc(N(CCN(C)C)C(=O)c3ccc4ccccc4c3)sc2c1`: the inhibition was 26.5%. For the compound `Oc1c(C(c2ccccn2)N2CCOCC2)ccc2cccnc12` (stereo unspecified), the inhibition was 10.2%. As to `CCC1CCC/C1=N\NC(=O)c1ccc(Cl)cc1` (stereo unspecified), the inhibition is -10.7%. As for `CC(=O)NCCC(=O)Nc1nc(-c2ccc3c(c2)OCCO3)cs1`, the figure is -11.7%. With `CCCn1c(C)cc(-c2csc(NC(=O)CCc3nc4ccccc4c(=O)[nH]3)n2)c1C`, the inhibition is 5.04%. The same measure for `O=C1c2ccccc2S(=O)(=O)c2cc(N3CCN(c4ccccn4)CC3)ccc21`: -2.13%; for `N#Cc1ccc(-c2ccc(Cl)cc2)nc1Oc1ccc(F)cc1`: 14.3%; for `CC(=O)c1sc(N/N=C/c2ccc(C(C)C)cc2)nc1C`: 65.4% (active). For `Cc1ccc(Nc2nc(CSc3nnc(-c4ccncc4)n3-c3ccccc3C)cs2)cc1`, the inhibition was 57.4% (active). For the compound `COc1ccc2sc(N(CCCN(C)C)C(=O)c3ccc(S(=O)(=O)N(C)C4CCCCC4)cc3)nc2c1`, the inhibition is 61% (active). The same measure for `Cc1ccccc1Nc1nc(N)nc(CSc2ccccc2)n1`: 4.95%; for `O=C(O)C1C2C=CC(C2)C1C(=O)NCc1ccccc1` (stereo unspecified): -11.6%; for `CCOc1ccc2nc(N(CCCN(C)C)C(=O)c3ccc(C(=O)c4ccccc4)cc3)sc2c1`: 34.6%. As for `CCCCCCc1ccc(O)cc1O`, the figure is 63.7% (active). Regarding `CCOC(=O)N1CCC(N2Cc3cccc(C(=O)Nc4c(C)cccc4CC)c3C2=O)CC1`, the inhibition is 22%. The same measure for `Cc1ccc(Cc2nnc(SCC(=O)Nc3ccccc3C)[nH]c2=O)cc1`: -3.22%; for `Cc1cc(NC(=O)c2ccc(F)cc2)ccc1NC(=O)c1ccco1`: 14%; for `CN1CCN(/N=C/c2ccc(C#N)cc2)CC1`: 48.6%. As for `O=C(N/N=C/c1cccc(OC(=O)c2ccc([N+](=O)[O-])cc2)c1)c1cccnc1`, the figure is -36.5%. Regarding `CCc1ccccc1NC(=O)CN(c1ccc(OC)cc1OC)S(=O)(=O)c1ccccc1[N+](=O)[O-]`, the inhibition was 58.4% (active). The same measure for `O=C(CSc1ncnc2c1nnn2Cc1ccc(F)cc1)NC1CCCC1`: 59.1% (active); for `Cc1nc(Nc2ccccc2F)c2nnn(Cc3ccccc3Cl)c2n1`: -8.04%.

For the compound `COC(=O)C1=C(C)Nc2ncnn2C1c1cccnc1` (stereo unspecified), the inhibition is 17.7%. As for `O=C(NNC(=O)c1cc(-c2ccccc2Cl)nc2ccccc12)c1csc(N2CCOCC2)n1`, the inhibition was -2.25%.

In the case of `O=C(CCN1CCN(C/C=C/c2ccccc2)CC1)Nc1ccccc1Cl`, the inhibition was 33.5%. As for `CC1(C)O[C@H]2CC(=O)OCC23[C@H]2CC[C@@]4(C)[C@H](c5ccoc5)OC(=O)[C@H]5O[C@]54[C@]2(C)C(=O)C[C@@H]13` (stereo partly specified), the inhibition was -3.05%. On to `Cc1nnc(N/N=C/c2ccccn2)[nH]c1=O`, for which the inhibition was 60.9% (active).

In the case of `Cc1ccc(-n2c(SCC(=O)N3c4ccccc4Sc4ccccc43)nnc2-c2ccncc2)cc1`, the inhibition was 63.1% (active). Consider `CC(OC(=O)c1ccc(S(=O)(=O)N2CCOCC2)cc1)c1ccccc1` (stereo unspecified), for which the inhibition is 1.58%. The same measure for `CCN(CC(=O)Nc1c(F)cccc1F)C(=O)c1ccc(-c2ccccc2)cc1`: -22.3%. As for `Cc1cccc(NC(=O)Nc2nnc(-c3ccccc3)o2)c1`, the figure is -4.53%. As for `CN1CCc2nc(SC(C(=O)O)c3ccccc3)c(C#N)c(-c3cccs3)c2C1` (stereo unspecified), the figure is 64.4% (active); as for `CCC(Oc1ccccc1)C(=O)NCc1cccnc1` (stereo unspecified), -4.42%; as for `COc1ccc(Cc2cc(-c3ccc(F)cc3)n[nH]c2=O)cc1`, -6.16%.

Regarding `CC(C)(C)NCCCOc1ccc(Cl)cc1C(C)(C)C`, the inhibition is 33.9%.

For the compound `COc1cccc(CNCCc2c[nH]c3ccccc23)c1OCc1ccccc1F`, the inhibition was 39.3%. The same measure for `FC(F)(F)c1cccc(-c2nc(COc3ccc(Cl)cc3Cl)no2)c1`: 1.05%.

Take `Cc1occc1C(=O)NNC(=S)NCC(C)C`: the inhibition is -18.5%. The same measure for `COc1ccc(CCNC(=O)CS(=O)(=O)Cc2nc(-c3ccc(C)cc3)oc2C)cc1OC`: 5.37%; for `CCCSc1nc2sc3c(c2c(=O)n1-c1ccc(OC)cc1)CCN(C)C3`: 57.4% (active). Consider `COc1ccc(C(=O)/C=C/c2ccc(-c3ccccc3)cc2)cc1CSCC(=O)O`, for which the inhibition is -21%. As for `O=C(CSc1ccc(-c2ccc(-n3cccn3)cc2)nn1)Nc1ccc([N+](=O)[O-])cc1`, the figure is -0.835%; as for `Cc1ccc(-c2noc(CSc3nnc(-c4ccncc4)n3-c3ccc(F)cc3)n2)cc1`, 9.52%; as for `COC(=O)C1=C[C@@H](C(=O)OC)[C@@H]2C3=C(C(=O)[C@]2(C)NC(=O)c2ccccc2)[C@H](C)n2c(=O)n(C)c(=O)n2[C@@H]3C1`, 11.2%. The same measure for `CN1CCN(C(=O)c2ccccc2NC(=O)COc2ccccc2Cl)CC1`: -5.23%; for `COc1ccc(CSc2nc(N3CCOCC3)c3c(c2C#N)CC(C)(C)OC3)cc1`: 60.5% (active); for `CCc1ccccc1NC(=O)CN(C)S(=O)(=O)c1ccc2c(c1)c(=O)n(C)c(=O)n2C`: -4.15%. As for `Cc1cccc([C@@H]2[C@@H]3C(=O)N(Cc4ccccc4)C(=O)[C@@H]3[C@]3(Cc4ccc(Cl)cc4)C(=O)N(c4cccc(Cl)c4)C(=O)N23)c1`, the figure is -3.42%.

On to `C=C(C)COc1ccc(-c2n[nH]c(C)c2-c2ccccc2)c(O)c1`, for which the inhibition is -19.2%. The same measure for `COc1ccc(S(=O)(=O)N2CCSCC2)cc1`: 5.81%; for `CCOc1ccc(OCc2cccc(C(=O)N(CC)CC)c2)cc1`: 14.3%.

As to `CCCCCN(C(=O)CCC(=O)OCCOc1ccc(OC)cc1)c1c(N)n(CCCC)c(=O)[nH]c1=O`, the inhibition is 8.8%. As for `Cc1ccccc1OCC(=O)NNC(=O)c1ccc(-n2cncn2)c([N+](=O)[O-])c1`, the figure is 14.2%. Regarding `Cc1occc1C(=O)NC1CCCN(Cc2ccc(CC(C)C)cc2)C1` (stereo unspecified), the inhibition is 57.7% (active). As for `CC(C)(C)NC(=O)Cn1cnc([N+](=O)[O-])n1`, the figure is 50.4%; as for `COc1cccc(CNC(=O)CCC2CCCN(Cc3ccc(OC(F)F)cc3)C2)c1` (stereo unspecified), 49.4%; as for `CCN1CCN(c2ccc(S(=O)(=O)N3CCCCC3)cc2NC(=O)Cc2c(Cl)cccc2Cl)CC1`, 65.7% (active). With `COC(=O)C1=C(C)Nc2ncnn2C1c1ccco1` (stereo unspecified), the inhibition was -1.94%. As to `CCN(CC)C(=O)CSC1c2ccccc2C(=O)N1c1ccccc1` (stereo unspecified), the inhibition is -17.2%. As for `C(=N\N1CCN(c2ccccn2)CC1)/C1=C(N2CCOCC2)C(=C/c2ccccc2)/CC1`, the figure is -15.4%; as for `O=C(Cc1ccc(F)cc1)NC1CCCC1`, -10.7%; as for `Cc1cccc(N(CC(=O)N=Nc2c(O)[nH]c3ccccc23)S(C)(=O)=O)c1C`, 16.1%. As for `CC1(C)CC(N2CCN(C(c3ccccc3)c3ccccc3)CC2)=CC(=[N+]2CCCCC2)C1`, the figure is 63.6% (active); as for `CCN(CC)c1ccc(S(=O)(=O)N2CCCCC2)cc1NC(=O)C1=COCCO1`, 61% (active); as for `COc1cccc(C(=O)NCCS(=O)(=O)NCC2CCCO2)c1` (stereo unspecified), -7.57%. The same measure for `Oc1ccc(N=Nc2nccs2)c(O)c1`: 47.7%; for `Cc1ccc2nc(SCC(=O)N3CC(C)OC(C)C3)nc(=O)n2c1` (stereo unspecified): -6.75%; for `CN1C(C(=O)NCC2CC2)CC2Cn3c(nc4ccccc43)C21` (stereo unspecified): -19%. Consider `COc1cc2nc(Cl)nc(NCCO)c2cc1OC`, for which the inhibition was -12.7%. The same measure for `Oc1ccc(/C=N/NC2=NCCCCC2)c(O)c1`: -40.4%; for `Cc1ccc(NS(=O)(=O)c2ccc3c(c2)NC(=O)CO3)cc1`: 5.83%. As for `CCn1c2c(c3ccc(OC)cc31)CCCC2=O`, the inhibition was -5.03%.

Turning to `NNC(=O)CSc1nnc(-c2ccccc2)n1-c1ccccc1`, the inhibition is -6.88%. `CCN1C(=O)[C@H]2[C@@H](c3ccc(-c4ccc(F)cc4)cc3)N[C@@](Cc3ccccc3)(C(=O)OC)[C@H]2C1=O`: the inhibition was 41.5%. The same measure for `CC(NS(=O)(=O)c1ccc(Br)cc1)C(=O)NCC1CCCO1` (stereo unspecified): 0.0781%; for `Cc1ccc(CN(Cc2cccnc2)C(=S)Nc2cc(Cl)ccc2C)cc1`: 77.2% (active); for `CC(C)n1c(=O)[nH]c2cc(C(=O)Nc3ccccc3)ccc21`: -5.92%.

In the case of `COc1cccc(NC(=O)CN(C)C(=O)CSCc2nc3scc(-c4cccs4)c3c(=O)[nH]2)c1`, the inhibition was -4.78%. The same measure for `COc1ccc(Cl)cc1NC(=O)CN(C)C(=O)c1cc2ccccc2cc1OC`: 12.8%.

For `O=C(C1=C[C@H](c2ccc(C(F)(F)F)cc2)C[C@H](OCc2ccc(CO)cc2)O1)N1CCN(Cc2ccccc2)CC1`, the inhibition is 40.5%.

For `Cc1ccc(NC(=O)Nc2cccc(C(F)(F)F)c2)nc1`, the inhibition was 11.1%. The same measure for `CC12CCC(=O)N1C(C(=O)Nc1ccc(F)c(F)c1F)CS2` (stereo unspecified): -7.75%; for `COc1ccc(N2CCN(C(=O)COC(=O)c3cccc(S(=O)(=O)Nc4ccccc4OC)c3)CC2)cc1`: 8.41%; for `COc1ccc(NC(=O)C(=O)NCC(c2ccco2)N2CCc3ccccc3C2)cc1` (stereo unspecified): 9.29%. For `COc1ccccc1NS(=O)(=O)c1ccc(C)c(C(=O)NCC(c2ccco2)N(C)C)c1` (stereo unspecified), the inhibition was 4.14%. The same measure for `CC(=O)Nc1cccc(NC(=O)c2ccc3c(c2)CCN3S(C)(=O)=O)c1`: -5.53%; for `N#C/C(=C\c1ccccc1C(F)(F)F)C(=O)Nc1ccccc1F`: -1.24%.
